# Published values from different studies.
# Protocols differ between the studies behind these lines.
# Target: LIM domain kinase 2 (LIMK2, Homo sapiens, UniProt P53671)
Compound,observed,action,method,tested at,endpoint,result
O=C(NCc1ncc(C(F)(F)F)cc1Cl)c1ccc2c(c1)C1(CCS(=O)(=O)CC1)[C@@H](C1CC1)N2S(=O)(=O)c1ccc(F)cc1,cell-free assay,,competition with immobilised ligand,1 µM,remaining binding,94%
Nc1ncnc2occ(-c3ccc(NC(=O)Nc4cc(C(F)(F)F)ccc4F)cc3)c12,cell-free assay,inhibitor,,20 µM,remaining signal,8.8%
O=C(Nc1cnn(-c2csc(C(=O)NC3COC3)c2)c1)Nc1ccccc1Cl,enzyme activity,inhibitor,,5 µM,remaining activity,96.8%
CCOc1cc(-c2nncn2C)ccc1Nc1ncc2cc(C)nc(NCC(C)(C)C)c2n1,cell-free assay,,TR-FRET,1 µM,inhibition,≤ 15%
COc1cc(Cl)c(C(=O)N[C@@H](CN[C@H]2CC[C@@H](N)CC2)Cc2ccc(C#N)cc2)cc1-c1ccc(CN[C@H](C)c2ccc(C)cc2)o1,enzyme activity,inhibitor,,1 µM,remaining activity,101%
Cc1sc(C(=O)NC2COC2)cc1-n1cc(NC(=O)Nc2c(F)cccc2Cl)cn1,enzyme activity,inhibitor,,10 µM,remaining activity,113%
Cc1ccc(C(=O)Nc2ccc(CN3CCN(C)CC3)c(C(F)(F)F)c2)cc1C#Cc1cnc2cccnn12,enzyme activity,inhibitor,,23.5 nM,remaining activity,100%
O=C(N[C@H]1CCCCC/C=C\C2C[C@@]2(C(=O)O)NC(=O)[C@@H]2C[C@@H](Oc3ccncc3)CN2C1=O)OC1CCCC1 (stereo partly drawn),binding,,competition with immobilised ligand,1 µM,remaining binding,93%
CC(C)(C)c1nc2c(s1)c1nc(N)ncc1c1ccc(NS(=O)(=O)c3c(F)cccc3F)c(F)c12,enzyme activity,inhibitor,radiometric,1 µM,remaining activity,92%
c1cnn2ncc(-c3ccnc(N4CCC45COC5)n3)c2c1,binding,,,1 µM,remaining binding,82%
CC(C)(C)c1nc(-c2cccc(NS(=O)(=O)c3c(F)cccc3F)c2F)c(-c2ccnc(N)n2)s1,enzyme activity,inhibitor,radiometric,1 µM,remaining activity,87%
CN1CC(Oc2cnc(C#N)cc2-c2ccn3nc(NC(=O)C4CC4)cc3c2)C1,enzyme activity,inhibitor,,1 µM,inhibition,5%
